From ChEMBL document CHEMBL3751796, “Structure-Based Discovery of Novel Cyclophilin A Inhibitors for the Treatment of Hepatitis C Virus Infections” (J Med Chem, 2015) come the findings set out here.

Data set [1] is described as follows: Cytotoxicity against mock-infected human Huh7.5 cells assessed as reduction in cell viability incubated for 5 hrs by MTT assay. The settings on record: mock-infected Huh7.5 cells. It is filed as cell-based, Huh-7. The method, boiled down:
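Mock-infected Huh7.5 cells run alongside the JFH1-Luc antiviral assay with 3-fold serial dilutions. Viability read by MTT assay to give CC50.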
On the technique in general: Tetrazolium dyes change colour on reduction, which living cells bring about.

In data set [2] the test system is Hepatitis C virus. Briefly: Antiviral activity against recombinant HCV genotype 2a JFH1 infected in human […] for 5 hrs measured on day 3 post infection by luciferase reporter gene assay. The format is functional, organism-based, Hepacivirus hominis. Particulars: JFH-1, Huh-7. The essentials: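 Huh7.5 cells infected with JFH1-Luc virus (MOI 0.004) for 5 h at 37 °C with 3-fold serial dilutions of compound. Renilla luciferase read from lysates on day 3 postinfection to derive EC50.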
In general terms: Reporter assays use an easily measured gene product as a stand-in for the process of interest.

Data set [3] can be described thus: Selectivity index, ratio of CC50 for mock-infected human Huh7.5 cells to EC50 for recombinant HCV genotype 2a JFH1. The arrangement: species or system Huh-7. The method, boiled down: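 Huh7.5 cells infected with JFH1-Luc virus (MOI 0.004, 5 h, 37 °C) in the presence of 3-fold serial dilutions. EC50 came from Renilla luciferase on day 3. CC50 came from MTT viability of mock-infected Huh7.5 cells treated in parallel. SI = CC50/EC50.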

The term CC50 denotes the concentration giving 50% cytotoxicity. For orientation: EC50 means the concentration giving half of the maximal effect. Consider `COc1ccc(CCC(=O)N(c2ccc(C(C)C)cc2)C(C(=O)NC2CCCCC2)c2ccc(Cl)cc2)cc1` (configuration not stated), for which the CC50 at 5 h in data set [1] is > 100 µM. Besides, the EC50 in data set [2] is > 100 µM.
Regarding `CC(=O)N(c1ccc(C(C)C)cc1)C(C(=O)NC1CCCCC1)c1ccc(Cl)cc1` (configuration not stated), the CC50 at 5 h in data set [1] amounted to 89.2 µM. Besides, in data set [3], the “Ratio CC50/EC50” value is given as 8.2. The EC50 in data set [2] was determined as 10.8 µM.
On to `NC(=O)c1ncn([C@@H]2O[C@H](CO)[C@@H](O)[C@H]2O)n1` [RIBAVIRIN], for which, in data set [1], the CC50 at 5 h was > 100 µM. Further, the “Ratio CC50/EC50” value in data set [3] is >6.1. The EC50 in data set [2] was found to be 16.3 µM.
The corresponding values for `COc1cccc(CCN(C(=O)c2ccc(Cl)nc2)C(C(=O)NC2CCCCC2)c2ccc([N+](=O)[O-])cc2)c1` (configuration not stated) are > 100 µM, >13.8 and 7.2 µM.
Take `COc1ccc(N(C(=O)c2cccc(C)c2C)C(C(=O)NC2CCCCC2)c2ccc(O)cc2)cc1OC` (configuration not stated): the CC50 at 5 h in data set [1] stood at 69.8 µM. The “Ratio CC50/EC50” value in data set [3] came out at 6.1. Also, in data set [2], the EC50 worked out at 11.4 µM.
For the molecule `COc1ccc(N(C(=O)c2cc(C)ccc2C)C(C(=O)NC2CCCCC2)c2ccc([N+](=O)[O-])cc2)cc1OC` (configuration not stated), the CC50 at 5 h in data set [1] came out at 68.3 µM. For the same molecule, in data set [3], the “Ratio CC50/EC50” value turned out to be 8.6. Moreover, the EC50 in data set [2] is 7.9 µM.
As for `COc1ccc(C(C(=O)NC2CCCCC2)N(C(=O)Cc2c[nH]c3ccccc23)c2ccccc2)cc1OC` (configuration not stated), in data set [1], the CC50 at 5 h was found to be 22.5 µM. Besides, the EC50 in data set [2] was > 22.3 µM.
With `COc1ccc(N(C(=O)Cc2c[nH]c3ccccc23)C(C(=O)NC2CCCCC2)c2ccc(F)cc2)cc1` (configuration not stated), the CC50 at 5 h in data set [1] turned out to be 63.6 µM. In data set [3], the “Ratio CC50/EC50” value is recorded as 2.4. Besides, in data set [2], the EC50 amounted to 26.5 µM.
Turning to `COc1ccc(CCC(=O)N(c2ccc(OC)c(OC)c2)C(C(=O)NC2CCCCC2)c2ccc(Cl)cc2)cc1` (configuration not stated), the CC50 at 5 h in data set [1] amounted to 57.4 µM. Also, the “Ratio CC50/EC50” value in data set [3] came to 1.8. In addition, the EC50 in data set [2] was determined as 31.1 µM.
Regarding `COc1ccc([N+](=O)[O-])c(C(=O)N(CCc2ccc(OC)c(OC)c2)C(C(=O)NC2CCCCC2)c2ccc([N+](=O)[O-])cc2)c1` (configuration not stated), the CC50 at 5 h in data set [1] was > 100 µM. Further, the “Ratio CC50/EC50” value in data set [3] is listed as >2.8. Moreover, the EC50 in data set [2] is 34.8 µM.
As for `COc1ccc(CCN(C(=O)c2ccccc2)C(C(=O)NC2CCCCC2)c2ccc([N+](=O)[O-])cc2)cc1OC` (configuration not stated), the CC50 at 5 h in data set [1] is > 100 µM. Also, in data set [3], the “Ratio CC50/EC50” value is on record as >11.2. Moreover, the EC50 in data set [2] came to 8.9 µM.
Take `CCCCCNC(=O)C(c1ccc2c(c1)OCO2)N(C(=O)CCCC)c1ccc(OC)c(OC)c1` (configuration not stated): in data set [1], the 50% cytotoxic concentration (CC50) at 5 h is 32.2 µM. Also, in data set [2], the EC50 is > 32.2 µM.
In the case of `COc1ccc(CCC(=O)N(c2ccc(Br)cc2)C(C(=O)NC2CCCCC2)c2ccc([N+](=O)[O-])cc2)cc1` (configuration not stated), the cytotoxic concentration (CC50) at 5 h in data set [1] is 9.8 µM. Besides, the “Ratio CC50/EC50” value in data set [3] was found to be 1.6. The EC50 in data set [2] was 6.1 µM.
The corresponding values for `COc1cccc(CCC(=O)N(c2ccc(OC)c(OC)c2)C(C(=O)NC2CCCCC2)c2ccc(O)cc2)c1` (configuration not stated) are 51.5 µM, 3.3 and 15.5 µM.
Regarding `COc1ccc(N(C(=O)Cc2c[nH]c3ccccc23)C(C(=O)NC2CCCCC2)c2ccc([N+](=O)[O-])cc2)cc1` (configuration not stated), the CC50 at 5 h in data set [1] amounted to 8.5 µM. For the same molecule, the “Ratio CC50/EC50” value in data set [3] is given as 3.4. Besides, the EC50 in data set [2] came out at 2.5 µM.
On to `O=C(NC1CCCCC1)C(c1ccccc1)N(C(=O)Cc1c[nH]c2ccccc12)c1ccccc1` (configuration not stated), for which the half-maximal cytotoxic concentration (CC50) at 5 h in data set [1] was found to be 30.5 µM. In addition, in data set [2], the EC50 was > 30.5 µM.
On to `COc1ccc(N(C(=O)Cc2c[nH]c3ccccc23)C(C(=O)NC2CCCCC2)c2ccc(OC)c(OC)c2OC)cc1OC` (configuration not stated), for which the CC50 at 5 h in data set [1] is 27.1 µM. Also, the EC50 in data set [2] is > 27.1 µM.
As for `O=C(NC1CCCCC1)C(c1ccc(Cl)cc1)N(C(=O)Cc1c[nH]c2ccccc12)c1ccccc1` (configuration not stated), in data set [1], the CC50 at 5 h stood at 10.2 µM. The “Ratio CC50/EC50” value in data set [3] was determined as 3.1. Moreover, the EC50 in data set [2] came out at 3.3 µM.
As to `CC(C)c1ccc(N(C(=O)c2ccccc2)C(C(=O)NC2CCCCC2)c2ccc(Cl)cc2)cc1` (configuration not stated), the CC50 at 5 h in data set [1] was determined as 64.5 µM. For the same molecule, in data set [3], the “Ratio CC50/EC50” value stood at 9.6. The EC50 in data set [2] was 6.7 µM.
On to `COc1ccccc1N(C(=O)Cc1c[nH]c2ccccc12)C(C(=O)NC1CCCCC1)c1cc(OC)c(OC)c(OC)c1` (configuration not stated), for which, in data set [1], the CC50 at 5 h was 23.2 µM. Moreover, the EC50 in data set [2] was > 23.2 µM.
For the molecule `COc1cc(C(C(=O)NC2CCCCC2)N(C(=O)Cc2c[nH]c3ccccc23)c2ccccc2)cc(OC)c1OC` (configuration not stated), the CC50 at 5 h in data set [1] is 36.8 µM. Further, the “Ratio CC50/EC50” value in data set [3] is recorded as 2.2. For the same molecule, the EC50 in data set [2] worked out at 16.3 µM.
